Reference: ChEMBL document CHEMBL2331340, “Novel antitumor indolizino[6,7-b]indoles with multiple modes of action: DNA cross-linking and topoisomerase I and II inhibition” (J Med Chem, 2013)
The source made the active and inactive calls. The rule behind the calls is not given here.

Columns and labels:
MX1 = assay: Cytotoxicity against human MX1 cells after 72 hrs by SRB assay; assay type: functional, cell-based; settings: MX1, 72 h
PC-3 = assay: Cytotoxicity against human PC3 cells after 72 hrs by Alamar blue assay; assay type: functional, cell-based; settings: PC-3, 72 h
Method in brief: (§1)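 Cells exposed to compound for 72 h, then Alamar blue added with a further 10−12 h at 37 °C and a spectrophotometric read. IC50 from six or seven concentrations by median-effect analysis; mean ± STDEV, n = 3. CL141T is a line derived from a patient lung tumor passaged as a SCID mouse xenograft.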

CCRF-CEM = assay: Cytotoxicity against human CCRF-CEM cells after 72 hrs by XTT assay; assay type: functional, cell-based
Method in brief: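 CCRF-CEM T-ALL cells incubated with compound for 72 h. XTT with phenazine methosulfate then added for 6 h at 37 °C, absorbance read at 450 and 630 nm. IC50 from six or seven concentrations by median-effect analysis; mean ± STDEV, n = 3.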

[1] = Half life in rat plasma at 1 to 10 ug/mL after 1 to 4 hrs by HPLC analysis; assay type: ADME, cell-free
Method in brief: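 Rat plasma spiked at 1 and 10 μg/mL and held 1, 2, 3 and 4 h at room temperature. Protein precipitated with acetonitrile containing 10 μg/mL propyl paraben internal standard, centrifuged, filtered. Analysed by reversed-phase C18 HPLC in acetonitrile/10 mM NaH2PO4 pH 4.5 (32:68). Stability given as mean relative error, at least three replicates per concentration.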

Escherichia coli = assay: Induction of Escherichia coli pEGFP-N1 DNA interstrand cross-linking at 1 to 10 uM after 2 hrs by alkaline agarose gel shift assay
Method in brief: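 Plasmid pEGFP-N1 DNA (1500 ng) incubated with compound at 1, 5 and 10 μM in 3 mM NaCl/1 mM sodium phosphate pH 7.4/1 mM EDTA, 2 h at 37 °C. DNA then BamHI-linearized, EtOH-precipitated, denatured in 0.5 N NaOH/10 mM EDTA, run on 0.8% alkaline agarose at 4 °C (18 V, 22 h), stained with ethidium bromide.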

NCI-H460 [2] = assay: Induction of apoptosis in human H460 cells assessed as increase in cleaved caspase 7 expression at IC50 after 24 to 72 hrs by Western blotting analysis; assay type: functional, cell-based
Method in brief: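 H460 cells treated at IC50 for 24 and 72 h. Lysate proteins separated by SDS-PAGE and blotted to nitrocellulose, blocked in 5% milk/PBST. Primary antibodies to caspase-3, caspase-7, PARP (full-length and cleaved) and β-actin applied for 1 h at room temperature or overnight at 4 °C; HRP secondary with ECL detection.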

NCI-H460 [3] = assay: Induction of apoptosis in human H460 cells assessed as increase in apoptotic cells at IC50 after 72 hrs by annexin V-FITC/propidium iodide staining-based FACS flow cytometric analysis (reference value: 9.29%); assay type: functional
[4] = Cell cycle arrest in human CL141T cells assessed as accumulation at G2/M phase at 0.5 x IC50 to 1 x IC50 after 48 to 72 hrs by propidium iodide staining-based FACS flow cytometric analysis; assay type: functional
Method in brief: (§2)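 CL141T cells treated at 0.5-, 1- and 2-fold IC50 for 24, 48 and 72 h. Cells fixed in ice-cold 70% EtOH, then stained with 4 μg/mL propidium iodide in PBS with 1% Triton X-100 and 0.1 mg/mL RNase A. Phase distribution from flow cytometry DNA histograms; sub-G1 fraction scored as well.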

[5] = Cell cycle arrest in human CL141T cells assessed as accumulation at G1 phase at 1 x IC50 to 2 x IC50 after 24 hrs by propidium iodide staining-based FACS flow cytometric analysis; assay type: functional; method in brief: as §2
Mus musculus = assay: Toxicity in nude mouse xenografted with human A549 cells assessed as body weight loss at 25 mg/kg, iv qd administered 4 days measured for 20 days; assay type: organism-based; set-up: dose 25 mg/kg, route intravenous; settings: in vivo, 480 h
HT-29 = assay: Antitumor activity against human HT-29 cells xenografted in nude mouse assessed as tumor growth inhibition at 25 mg/kg, iv qd administered 4 days measured on day 20; assay type: functional, organism-based; set-up: dose 25 mg/kg
MES-SA = assay: Resistance factor, ratio of IC50 for human MES-SA/Dx5 cells to IC50 for human MES-SA cells; assay type: functional
[6] = Resistance factor, ratio of IC50 for human KB-VIN10 cells to IC50 for human KB cells; assay type: functional
A549 = assay: Cytotoxicity against human A549 cells after 72 hrs by Alamar blue assay; assay type: functional, cell-based; settings: A549, 72 h; method in brief: as §1
KB = assay: Cytotoxicity against human KB cells after 72 hrs by Alamar blue assay

Cc1c(CO)c(CO)c2n1Cc1c(c3ccccc3n1C)C2
IC50 (MX1): 220 nM
IC50 (PC-3): 610 nM
IC50 (CCRF-CEM): 40 nM
half-life [1]: 12.4 h
Activity (Escherichia coli): Active
Activity (NCI-H460 [2]): Active
Activity (NCI-H460 [3]): 61.35%
Activity [4]: Active
Activity [5]: Active
Activity (Mus musculus): Toxic
TGI (HT-29): Active
Ratio IC50 (MES-SA): 0.52
Ratio IC50 [6]: 0.52
IC50 (A549): 1140 nM
IC50 (KB): 2510 nM
